From ChEMBL document CHEMBL4304784, “Discovery of new potent dual sigma receptor/GluN2b ligands with antioxidant property as neuroprotective agents” (Eur J Med Chem, 2019)
Converted amounts (≈) assume the structure as drawn.

Experiments:
[1] = molecular target: Glutamate NMDA receptor; GRIN1/GRIN2B (Homo sapiens, UniProt Q05586+Q13224); test: Displacement of [3H]ifenprodil from GluN1a/GluN2B (unknown origin) expressed in mouse L(tk-) cell membranes after 120 mins by solid scintillation counting method
Method in brief: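 Membranes (about 20 μg protein) from mouse L(tk-) cells stably carrying GluN1a/GluN2B, induced with 4 μM dexamethasone and 4 μM ketamine for 24 h. Incubated with 5 nM [3H]ifenprodil in 5 mM TRIS/1 mM EDTA pH 7.5 at 37 °C, 120 min. Non-specific binding defined with 10 μM ifenprodil.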

[2] = molecular target: Sigma non-opioid intracellular receptor 1 (Cavia porcellus, UniProt Q60492); test: Displacement of [3H]-(+)-pentazocine from sigma1 receptor in guinea pig brain cortex membranes incubated for 120 mins by solid scintillation counting method; assay type: cell membranes
Method in brief: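 Guinea pig brain cortex membranes (about 100 µg protein) with 2 nM [3H]-(+)-pentazocine in 50 mM TRIS pH 7.4 at 37 °C. Non-specific binding defined with 10 µM unlabeled (+)-pentazocine. Six concentrations, 10^-5 to 10^-10 M, in duplicate. 120 min with shaking, filtration, solid scintillator counting.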

[3] = molecular target: T1, Sigma intracellular receptor 2 (Rattus norvegicus, UniProt Q5U3Y7); test: Displacement of [3H]-di-o-tolylguanidine from sigma2 receptor in rat liver membranes in the presence of sigma1 receptor ligand (+)-pentazocine incubated for 120 mins by scintillation counting method; assay type: cell membranes
T1 sequence (Q5U3Y7 whole entry): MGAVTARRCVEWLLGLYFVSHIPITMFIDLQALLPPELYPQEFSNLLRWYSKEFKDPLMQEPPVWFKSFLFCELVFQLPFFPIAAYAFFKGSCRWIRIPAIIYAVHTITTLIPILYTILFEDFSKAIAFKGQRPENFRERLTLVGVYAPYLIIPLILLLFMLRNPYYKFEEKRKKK
Method in brief: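 Rat liver membranes (about 100 µg protein) with 3 nM [3H]di-o-tolylguanidine in 50 mM TRIS pH 8.0 containing 500 nM (+)-pentazocine, at rt. Non-specific binding defined with 10 µM unlabeled DTG. Concentrations 10^-5 to 10^-10 M, in duplicate. 120 min, filtration, scintillation counting. Three independent experiments, mean ± SEM.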

[4] = Selectivity ratio of Ki for sigma1 receptor in guinea pig brain membranes to Ki for sigma2 receptor in rat liver membranes; assay type: cell membranes
[5] = Selectivity ratio of Ki for sigma2 receptor in rat liver membranes to Ki for GluN1a/GluN2B (unknown origin) expressed in mouse L(tk-) cell membranes; assay type: cell-based
[6] = Antioxidant activity assessed as ABTS radical scavenging activity incubated for 40 mins; assay type: functional
Method in brief: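 Test compound at 0.05, 0.1, 0.2 and 0.4 mg/mL (200 µL) added to 1.8 mL ethanolic ABTS 7mM. Incubated 40 min at room temperature, absorbance read at 735 nm against ABTS solution. Percent inhibition computed from absorbances and used to derive IC50. Triplicate, mean ± SEM; ascorbic acid as reference.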

[7] = Antioxidant activity assessed as H2O2 radical scavenging activity; assay type: functional
Method in brief: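 Compounds at 0.05, 0.1, 0.2 and 0.4 mg/mL in phosphate buffer pH 7.4. 0.353 mL of 4 mM H2O2 in phosphate buffer added to 2.0 mL of each solution, absorbance read at 239 nm. Percent inhibition calculated from absorbances relative to control. Triplicate, mean ± SEM.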

[8] = Cytotoxicity against human SH-SY5Y cells assessed as cell viability at 10 uM incubated for 48 hrs by MTT assay (reference value: 100 +/- 12.00%); assay type: cell-based; conditions: read-out: Activity
Method in brief: (§1)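 Cells kept in DMEM Glutamax with 10% FBS and antibiotic/antimycotic at 37 °C, 5% CO2. Plated at 2x10^3 cells/well 24 h before dosing. Compounds taken from DMSO and diluted in medium, final DMSO ≤1.0%. Exposure 48 h, then MTT added for 4 h at 37 °C. Read as A595 minus A655. Triplicates, at least three independent experiments, mean ± SEM.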

[9] = Cytotoxicity against human SH-SY5Y cells assessed as cell viability at 25 uM incubated for 48 hrs by MTT assay (reference value: 100 +/- 12.00%); assay type: cell-based; conditions: read-out: Activity; method in brief: as §1
[10] = Cytotoxicity against human SH-SY5Y cells assessed as cell viability at 50 uM incubated for 48 hrs by MTT assay (reference value: 100 +/- 12.00%); assay type: cell-based; conditions: read-out: Activity; method in brief: as §1
[11] = Cytotoxicity against human SH-SY5Y cells assessed as cell viability at 100 uM incubated for 48 hrs by MTT assay (reference value: 100 +/- 12.00%); assay type: cell-based; conditions: read-out: Activity; method in brief: as §1
[12] = Cytotoxicity against human Hep3B cells assessed as cell viability at 10 uM incubated for 48 hrs by MTT assay relative to control; assay type: cell-based, Hep 3B2; conditions: read-out: Activity; method in brief: as §1
[13] = Cytotoxicity against human Hep3B cells assessed as cell viability at 25 uM incubated for 48 hrs by MTT assay relative to control; assay type: cell-based, Hep 3B2; conditions: read-out: Activity; method in brief: as §1
[14] = Cytotoxicity against human Hep3B cells assessed as cell viability at 50 uM incubated for 48 hrs by MTT assay relative to control; assay type: cell-based, Hep 3B2; conditions: read-out: Activity; method in brief: as §1
[15] = Cytotoxicity against human Hep3B cells assessed as cell viability at 100 uM incubated for 48 hrs by MTT assay relative to control; assay type: cell-based, Hep 3B2; conditions: read-out: Activity; method in brief: as §1
[16] = Cytotoxicity against human HeLa cells assessed as cell viability at 10 uM incubated for 48 hrs by MTT assay relative to control; assay type: cell-based; conditions: read-out: Activity; method in brief: as §1
[17] = Cytotoxicity against human HeLa cells assessed as cell viability at 25 uM incubated for 48 hrs by MTT assay relative to control; assay type: cell-based; conditions: read-out: Activity; method in brief: as §1
[18] = Cytotoxicity against human HeLa cells assessed as cell viability at 50 uM incubated for 48 hrs by MTT assay relative to control; assay type: cell-based; conditions: read-out: Activity; method in brief: as §1
[19] = Cytotoxicity against human HeLa cells assessed as cell viability at 100 uM incubated for 48 hrs by MTT assay relative to control; assay type: cell-based; conditions: read-out: Activity; method in brief: as §1
[20] = Cytotoxicity against human SH-SY5Y cells assessed as decrease in cell viability incubated for 48 hrs by MTT assay; assay type: cell-based; conditions: read-out: LD50
Method in brief: (§2)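 Cells kept in DMEM Glutamax with 10% FBS and antibiotic/antimycotic at 37 °C, 5% CO2. Seeded 24 h before dosing (SH-SY5Y at 2x10^3 cells/well). Compounds in DMSO serially diluted in medium, final DMSO 1.0%, exposure 48 h. MTT added for 4 h at 37 °C, read A595 minus A655. LD50 from linear regression of dose-log response curves; triplicates, three experiments, mean ± SEM.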

[21] = Cytotoxicity against human Hep3B cells assessed as decrease in cell viability incubated for 48 hrs by MTT assay; assay type: cell-based, Hep 3B2; conditions: read-out: LD50; method in brief: as §2
[22] = Cytotoxicity against human HeLa cells assessed as decrease in cell viability incubated for 48 hrs by MTT assay; assay type: cell-based; conditions: read-out: LD50; method in brief: as §2
[23] = tested on: SH-SY5Y; test: Neuroprotective activity against H2O2-induced toxicity in human SH-SY5Y cells assessed as cell viability at 25 uM pretreated for 48 hrs followed by H2O2 challenge and measured after 4 hrs by MTT assay (reference value: 18 +/- 2.64%); assay type: functional; conditions: read-out: Activity

Sequence of Sigma non-opioid intracellular receptor 1 (Q60492 whole entry): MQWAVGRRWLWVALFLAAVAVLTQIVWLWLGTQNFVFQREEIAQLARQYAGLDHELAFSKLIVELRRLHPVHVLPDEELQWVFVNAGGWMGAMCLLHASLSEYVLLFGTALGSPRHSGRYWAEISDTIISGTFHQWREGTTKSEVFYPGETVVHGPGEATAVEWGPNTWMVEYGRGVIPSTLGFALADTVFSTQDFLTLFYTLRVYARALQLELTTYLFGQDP
Sequence of Glutamate NMDA receptor; GRIN1/GRIN2B (Q13224 whole entry, other chains not shown): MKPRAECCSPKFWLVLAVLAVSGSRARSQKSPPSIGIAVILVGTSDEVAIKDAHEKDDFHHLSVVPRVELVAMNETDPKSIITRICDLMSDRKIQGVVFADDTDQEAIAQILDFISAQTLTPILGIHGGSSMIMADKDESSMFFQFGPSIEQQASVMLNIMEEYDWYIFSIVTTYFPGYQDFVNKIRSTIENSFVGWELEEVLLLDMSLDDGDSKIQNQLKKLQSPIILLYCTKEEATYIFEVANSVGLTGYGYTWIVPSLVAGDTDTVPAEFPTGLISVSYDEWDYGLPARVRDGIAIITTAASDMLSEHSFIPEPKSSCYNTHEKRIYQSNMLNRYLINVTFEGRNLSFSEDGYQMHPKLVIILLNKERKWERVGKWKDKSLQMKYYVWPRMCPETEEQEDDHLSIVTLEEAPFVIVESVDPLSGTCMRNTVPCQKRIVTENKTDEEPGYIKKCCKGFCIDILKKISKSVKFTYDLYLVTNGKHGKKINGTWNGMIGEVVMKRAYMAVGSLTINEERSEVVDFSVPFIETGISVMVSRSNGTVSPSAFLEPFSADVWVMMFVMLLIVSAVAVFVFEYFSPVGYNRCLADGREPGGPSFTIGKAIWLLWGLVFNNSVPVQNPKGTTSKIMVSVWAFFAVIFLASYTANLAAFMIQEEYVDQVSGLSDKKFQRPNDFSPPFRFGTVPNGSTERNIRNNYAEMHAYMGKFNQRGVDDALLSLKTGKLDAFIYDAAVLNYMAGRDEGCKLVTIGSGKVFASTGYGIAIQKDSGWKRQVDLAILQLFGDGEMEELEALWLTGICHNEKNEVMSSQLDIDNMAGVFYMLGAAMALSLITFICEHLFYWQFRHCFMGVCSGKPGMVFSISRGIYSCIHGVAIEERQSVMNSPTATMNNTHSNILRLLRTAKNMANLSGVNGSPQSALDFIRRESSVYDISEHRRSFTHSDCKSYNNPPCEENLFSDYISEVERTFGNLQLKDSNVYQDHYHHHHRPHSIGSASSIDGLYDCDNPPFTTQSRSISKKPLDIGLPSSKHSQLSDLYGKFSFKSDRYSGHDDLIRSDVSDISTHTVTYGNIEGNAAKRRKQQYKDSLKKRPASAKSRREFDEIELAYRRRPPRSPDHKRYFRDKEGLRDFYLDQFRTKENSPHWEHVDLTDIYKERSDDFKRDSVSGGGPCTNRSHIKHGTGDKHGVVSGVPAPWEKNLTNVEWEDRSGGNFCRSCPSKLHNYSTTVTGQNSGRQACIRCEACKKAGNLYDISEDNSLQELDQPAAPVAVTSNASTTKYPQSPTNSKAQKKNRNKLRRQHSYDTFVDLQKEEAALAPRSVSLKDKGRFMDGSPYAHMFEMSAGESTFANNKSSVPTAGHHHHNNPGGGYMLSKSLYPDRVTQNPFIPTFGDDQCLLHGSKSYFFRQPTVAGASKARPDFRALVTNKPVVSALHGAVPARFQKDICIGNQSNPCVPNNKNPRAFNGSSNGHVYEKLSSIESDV

Compound	Ki [1]	Ki [2]	Ki [3]	Ratio Ki [4]	Ratio Ki [5]	IC50 [6]	IC50 [7]	viability at 48 h, 10 µM [8]	viability at 48 h, 25 µM [9]	viability at 48 h, 50 µM [10]	viability at 48 h, 100 µM [11]	viability at 48 h, 10 µM [12]	viability at 48 h, 25 µM [13]	viability at 48 h, 50 µM [14]	viability at 48 h, 100 µM [15]	viability at 48 h, 10 µM [16]	viability at 48 h, 25 µM [17]	viability at 48 h, 50 µM [18]	viability at 48 h, 100 µM [19]	CC50 at 48 h [20]	also measured
O=c1oc(-c2ccccc2)nn1CCCCN1CCN(c2ccc(F)cc2)CC1	68 nM	383 nM	686 nM	0.57	10																
COc1cc2c(cc1OC)CN(CCCCn1nc(-c3ccccc3)oc1=O)CC2	27 nM	1600 nM	864 nM	1.8	32	20.95 µg/mL (≈ 51.2 µM)	27.63 µg/mL (≈ 67.5 µM)	97%	80 to 94%	96%	95%	85%	75%	58%	25%	84%	82%	81%	39%	77000 nM	CC50 at 48 h [21]: 70000 nM; CC50 at 48 h [22]: 69000 nM; viability at 25 µM [23]: 88%
COc1cc2c(cc1OC)CN(CCCCN1C(=O)CCc3ccccc31)CC2	12 nM	116 nM	45 nM	2.6	3.7	12.35 µg/mL (≈ 31.3 µM)	15.37 µg/mL (≈ 39 µM)	71%	77 to 84%	68%	37%	75%	70%	62%	30%	80%	79%	71%	42%	36000 nM	CC50 at 48 h [21]: 67000 nM; CC50 at 48 h [22]: 83000 nM; viability at 25 µM [23]: 73%
Cc1c(C)c2c(c(C)c1O)CCC(C)(C(=O)O)O2 (stereo unspecified) [TROLOX]						22.15 µg/mL (≈ 88.5 µM)	25.88 µg/mL (≈ 103 µM)														
O=C1CCc2ccccc2N1CCCCN1CCC2(CC1)OCc1ccccc12	5 nM	18 nM	34 nM	0.5	6.8	78.8 µg/mL (≈ 202 µM)	84.56 µg/mL (≈ 217 µM)	116%	88 to 107%	40%	16%	61%	67%	38%	10%	92%	78%	45%	31%	60000 nM	CC50 at 48 h [21]: 50000 nM; CC50 at 48 h [22]: 55000 nM; viability at 25 µM [23]: 97%
Cc1ccc(CN(C)CCCCn2nc(-c3ccccc3)oc2=O)c(C)c1	26 nM	20 nM	21 nM	0.95	0.8	25.47 µg/mL (≈ 69.7 µM)	31.44 µg/mL (≈ 86 µM)	121%	85 to 96%	75%	28%	100%	83%	70%	25%	86%	74%	80%	22%	77000 nM	CC50 at 48 h [21]: 70000 nM; CC50 at 48 h [22]: 69000 nM; viability at 25 µM [23]: 100%
O=C1CCc2ccccc2N1CCCCN1CCc2ccc([N+](=O)[O-])cc2C1	58 nM	179 nM	80 nM	2.2	1.4																
O=c1oc(-c2ccccc2)nn1CCCCN1CCc2ccc([N+](=O)[O-])cc2C1	412 nM	829 nM	383 nM	2.2	0.9																
O=c1oc(-c2ccccc2)nn1CCCCN1CCN(c2ccccn2)CC1	226 nM	944 nM	2800 nM	0.33	12.4																
O=C1CCc2ccccc2N1CCCCN1CCN(c2ccccn2)CC1	78 nM	120 nM	73 nM	1.6	0.9																
O=C1O[C@H]([C@@H](O)CO)C(O)=C1O [ASCORBIC ACID]						13.85 µg/mL (≈ 78.6 µM)	17.11 µg/mL (≈ 97.1 µM)														
